Assay results taken from article PMC6447837 (Cancer Science, 2019).

Experiments:
Bxpc‐3 cells [1] = experiment: Colony formation assay; type: cell-based, human; details: 18 days
How it was run: (§1)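 Cells were seeded at 5000-8000 per well and treated with test compound the next day, from DMSO stocks diluted in medium. Medium with vehicle or compound was replaced every 4 days. Cells were then methanol-fixed and crystal violet-stained. Colonies of more than 50 cells were counted under an inverted microscope and expressed as a percentage of colony numbers. Mean of n = 3, with SD.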

Bxpc‐3 cells [2] = experiment: Transwell invasion assay; type: cell-based, human
How it was run: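 Inserts were precoated with polymerized collagen type I. Cells were seeded on the insert bottom in serum‑free medium with serial dilutions of test compound or vehicle, with 10% FBS medium in the lower chamber. After one day, cells were stained with calcein‑AM and optical sections taken at 10‑μm intervals. Invasion was scored as cells moving >20 μm into collagen; n = 3, mean with SD.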

DU145 = details: DU145, Prostate carcinoma; ref Zhang et al (2016) 35; cited from earlier work
Bxpc‐3 cells [3] = experiment: Annexin V/PI apoptosis assay; type: cell-based, human; details: 24 hours
How it was run: (§2)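 Cells were treated with a range of concentrations for 24 hours, washed with PBS, then stained with annexin V‑FITC and propidium iodide for 15 minutes in the dark. […] Early (annexin V) and late (PI) apoptotic cells are reported as percentages, mean of n = 3 with SD.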

Bxpc‐3 cells [4] = experiment: Wound healing assay; type: cell-based, human; details: 18 hours
Bxpc‐3 xenograft = experiment: Subcutaneous xenograft model; type: in vivo, NOD‐SCID mice; details: Bxpc‐3 model
How it was run: (§3)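 Female NOD‑SCID mice bearing s.c. right‑flank tumors (5 × 10⁶–1 × 10⁷ cells injected) were randomized at 100–200 mm³ (6–7 per group). They received test compound in 25% PEG400/5% DMSO/water by oral gavage once daily for 18 days, or vehicle. Tumors were measured by caliper every 3 days, with volume = length × width² × 0.5.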

Aspc‐1 cells [5] = experiment: Wound healing assay; type: cell-based, human; details: 18 hours
NCI‐N87 = experiment: MTT antiviability assay; type: cell-based; details: Homo sapiens, NCI-N87, 72 h
Lyn = Lyn (Homo sapiens, UniProt P07948); experiment: Radiometric kinase IC50 assay; type: biochemical
Aspc‐1 cells [6] = experiment: Annexin V/PI apoptosis assay; type: cell-based, human; details: 24 hours
How it was run: as §2

LO2 = details: LO2, Human hepatic cells (normal cell line); ref Zhang et al (2016) 35; cited from earlier work
MDA‐MB‐415 = details: MDA‐MB‐415, Breast cancer; ref Zhang et al (2016) 35; cited from earlier work
cleaved caspase‐3 = experiment: Immunohistochemistry of xenograft tumor tissues; type: in vivo, NOD‐SCID mice; details: xenograft models; LY‐1816 40 mg/kg/d p.o., gemcitabine 80 mg/kg/wk; IHC
How it was run: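 Aspc‑1 or Bxpc‑3 s.c. tumors in NOD‑SCID mice were dosed p.o. daily from about 200 mm³, with vehicle controls. At study end, tumors were resected. Frozen sections were immunostained and imaged by light microscopy, and cleaved caspase‑3‑positive cells were counted.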

Aspc‐1 xenograft = experiment: Subcutaneous xenograft model; type: in vivo, NOD‐SCID mice; details: Aspc‐1 model
How it was run: as §3

HL‐60 = details: HL‐60, Acute myeloid leukemia; mean ± SD; ref Zhang et al (2016) 35; cited from earlier work
Bxpc‐3 cells [7] = experiment: EdU incorporation; type: cell-based, human; details: 24 hours
How it was run: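 Cells were seeded overnight at 5000-8000 per well in 96-well plates, then exposed to test compound for 24 h. Cells were then incubated with EdU followed by Hoechst, using a commercial kit per manufacturer's instructions. EdU marks proliferating cells and Hoechst marks nuclei. The read-out was the percentage of EdU-positive cells, as mean of n = 3 with SD.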

COLO‐205 = experiment: MTT antiviability assay; type: cell-based; details: Homo sapiens, COLO 205, 72 h
Src = Src (Homo sapiens, UniProt P12931); type: cell-based; details: 12 hours, western blot
SMMC7721 = details: SMMC7721, Hepatocarcinoma; ref Zhang et al (2016) 35; cited from earlier work
ZR‐75‐1 = details: ZR‐75‐1, Breast cancer; ref Zhang et al (2016) 35; cited from earlier work
[8] = test system: Miapaca‐2 metastatic model; experiment: Experimental metastasis assay; type: in vivo, NOD‐SCID mice; details: 40 mg/kg/d
How it was run: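 Miapaca‑2 cells (5 × 10⁶) were injected into the tail vein of 5‑ to 6‑week‑old female NOD‑SCID mice. Mice were randomized immediately into 5 groups of 6 and given test compound p.o. at 20 or 40 mg/kg, comparators, or vehicle. […] Kaplan–Meier analysis used a log rank test against control.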

Aspc‐1 cells [9] = experiment: Colony formation assay; type: cell-based, human; details: 14 days
How it was run: as §1

Yes = Yes (Homo sapiens, UniProt P07947); experiment: Radiometric kinase IC50 assay; type: biochemical
FOSL1 = experiment: Immunohistochemistry of xenograft tumor tissues; type: in vivo, NOD‐SCID mice; details: Aspc‐1 and Bxpc‐3 models; LY‐1816 and dasatinib 40 mg/kg/d p.o., gemcitabine 80 mg/kg/wk; IHC
How it was run: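 Six-week-old female NOD-SCID mice received 5 × 10⁶ to 1 × 10⁷ cells s.c. in the right flank. Treatment began at about 200 mm³. Test compound (40 mg/kg/d) was given once daily by oral gavage in 25% PEG400 plus 5% DMSO in water. Tumors were resected at the end of dosing. Frozen sections were immunostained and imaged by light microscopy.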

HepG2 = details: HepG2, Hepatocarcinoma; ref Zhang et al (2016) 35; cited from earlier work
[10] = 40 mg/kg daily, orally, 18 days
[11] = LY‐1816 20 or 40 mg/kg/d p.o., dasatinib 40 mg/kg/d p.o., gemcitabine 80 mg/kg once a week

Sequence of Src (P12931 whole entry): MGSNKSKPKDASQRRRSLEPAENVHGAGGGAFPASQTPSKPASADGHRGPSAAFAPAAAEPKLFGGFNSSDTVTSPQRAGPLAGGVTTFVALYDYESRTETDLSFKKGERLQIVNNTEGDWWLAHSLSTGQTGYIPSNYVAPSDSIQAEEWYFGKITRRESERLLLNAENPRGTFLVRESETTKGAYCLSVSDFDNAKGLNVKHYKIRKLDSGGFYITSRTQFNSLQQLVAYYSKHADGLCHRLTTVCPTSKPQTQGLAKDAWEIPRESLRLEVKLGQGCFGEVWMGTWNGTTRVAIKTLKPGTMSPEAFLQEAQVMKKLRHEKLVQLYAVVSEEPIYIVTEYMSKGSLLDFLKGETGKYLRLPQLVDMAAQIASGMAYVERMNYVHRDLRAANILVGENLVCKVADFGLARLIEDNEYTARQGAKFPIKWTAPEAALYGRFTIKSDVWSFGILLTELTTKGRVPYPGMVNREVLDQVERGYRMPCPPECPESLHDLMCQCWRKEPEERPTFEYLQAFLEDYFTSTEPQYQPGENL
Sequence of Lyn (P07948 whole entry): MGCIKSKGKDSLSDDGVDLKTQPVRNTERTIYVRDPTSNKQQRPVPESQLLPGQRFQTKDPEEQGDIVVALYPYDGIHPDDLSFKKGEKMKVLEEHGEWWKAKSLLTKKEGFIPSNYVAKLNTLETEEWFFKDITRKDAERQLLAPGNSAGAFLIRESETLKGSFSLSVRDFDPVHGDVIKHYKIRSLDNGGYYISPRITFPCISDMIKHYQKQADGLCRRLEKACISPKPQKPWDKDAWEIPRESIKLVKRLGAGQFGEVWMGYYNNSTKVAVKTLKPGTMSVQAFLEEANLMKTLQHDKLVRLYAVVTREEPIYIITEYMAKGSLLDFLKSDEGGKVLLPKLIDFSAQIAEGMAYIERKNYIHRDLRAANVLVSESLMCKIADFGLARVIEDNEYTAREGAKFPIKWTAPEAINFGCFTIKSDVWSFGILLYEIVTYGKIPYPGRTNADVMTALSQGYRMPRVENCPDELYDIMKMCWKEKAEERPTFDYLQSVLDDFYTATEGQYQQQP
Sequence of Yes (P07947 whole entry): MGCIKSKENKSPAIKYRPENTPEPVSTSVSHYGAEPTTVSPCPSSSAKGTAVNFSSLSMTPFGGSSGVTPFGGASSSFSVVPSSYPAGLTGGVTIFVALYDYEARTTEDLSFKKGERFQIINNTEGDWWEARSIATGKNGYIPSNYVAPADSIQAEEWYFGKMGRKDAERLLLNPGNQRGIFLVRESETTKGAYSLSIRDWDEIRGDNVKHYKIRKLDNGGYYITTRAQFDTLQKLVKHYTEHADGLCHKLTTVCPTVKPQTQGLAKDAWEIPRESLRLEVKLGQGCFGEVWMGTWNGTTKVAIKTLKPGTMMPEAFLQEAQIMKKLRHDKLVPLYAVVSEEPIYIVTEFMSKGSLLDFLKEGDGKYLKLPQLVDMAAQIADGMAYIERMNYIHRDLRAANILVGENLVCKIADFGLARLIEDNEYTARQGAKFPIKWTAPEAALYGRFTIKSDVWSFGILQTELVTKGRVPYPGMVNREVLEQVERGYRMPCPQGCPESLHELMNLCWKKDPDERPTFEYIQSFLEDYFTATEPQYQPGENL

Structure (SMILES): Cc1ccc(NC(=O)c2ccc(C)c(C(F)(F)F)c2)cc1C#Cc1nn(C2CCC(O)CC2)c2ncnc(N)c12 (stereo not shown) [LY‐1816, N‐(3‐((4‐amino‐1‐(4‐hydroxycyclohexyl)‐1H‐pyrazolo[3,4‐d]pyrimidin‐3‐yl)ethynyl)‐4‐methylphenyl)‐4‐methyl‐3‐(trifluoromethyl)benzamide]
- colony growth (Bxpc‐3 cells [1]): significantly inhibited the colony growth
- cell invasion (Bxpc‐3 cells [2]): significantly suppressed the invasion
- IC50 (DU145): > 10000 nM
- apoptosis (annexin V and PI‐positive populations) (Bxpc‐3 cells [3]): significantly increased the annexin V and PI‐positive populations
- cell migration (Bxpc‐3 cells [4]): dose‐dependently reduced cell migration
- tumor‐inhibition rate (Bxpc‐3 xenograft; [10]): > 90%
- antitumor activity (Bxpc‐3 xenograft; [11]): dose‐dependent tumor inhibitory activities
- cell migration (Aspc‐1 cells [5]): dose‐dependently reduced cell migration
- IC50 (NCI‐N87): 147 ± 44 nM
- IC50 (Lyn): 4 nM
- apoptosis (annexin V and PI‐positive populations) (Aspc‐1 cells [6]): significantly increased the annexin V and PI‐positive populations
- IC50 (LO2): > 10000 nM
- IC50 (MDA‐MB‐415): ~10000 nM
- cleaved caspase‐3 stain in tumor tissues (cleaved caspase‐3): considerable ability to induce apoptosis
- tumor‐inhibition rate (Aspc‐1 xenograft; [10]): > 90%
- antitumor activity (Aspc‐1 xenograft; [11]): dose‐dependent tumor inhibitory activities
- IC50 (HL‐60): 31 ± 12 nM
- DNA replication (EdU) (Bxpc‐3 cells [7]): dose‐dependently suppress the DNA replication
- IC50 (COLO‐205): 17 ± 1 nM
- phosphorylation of Src (Src; 10 PDAC cell lines): potently inhibited the phosphorylation of Src
- Src phosphorylation (Src; HT29 and HCT116 cells): relatively weak potency
- IC50 (SMMC7721): > 10000 nM
- IC50 (ZR‐75‐1): ~10000 nM
- mice alive at day 105 [8]: 33%
- colony growth (Aspc‐1 cells [9]): significantly inhibited the colony growth
- IC50 (Yes): 1 nM
- expression of FOSL1 in tumor tissues (FOSL1): evidently reduced
- IC50 (HepG2): > 10000 nM
